Only some compounds are listed: those with a hit (about 1.6% of all), similar ones and a draw of the others.
FLuc inhib CS = counter-screen for luciferase assay inhibitors: firefly luciferase inhibition; ATPLite firefly luciferase biochemical luminescence, 10 min; inhibition, % at 10 µM; actives 1.5% (n = 200,000); AID 1006;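 active = inhibition above about 50% when tested at 10 µM, limit read from the data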
Target sequence (P08659 whole entry, looked up): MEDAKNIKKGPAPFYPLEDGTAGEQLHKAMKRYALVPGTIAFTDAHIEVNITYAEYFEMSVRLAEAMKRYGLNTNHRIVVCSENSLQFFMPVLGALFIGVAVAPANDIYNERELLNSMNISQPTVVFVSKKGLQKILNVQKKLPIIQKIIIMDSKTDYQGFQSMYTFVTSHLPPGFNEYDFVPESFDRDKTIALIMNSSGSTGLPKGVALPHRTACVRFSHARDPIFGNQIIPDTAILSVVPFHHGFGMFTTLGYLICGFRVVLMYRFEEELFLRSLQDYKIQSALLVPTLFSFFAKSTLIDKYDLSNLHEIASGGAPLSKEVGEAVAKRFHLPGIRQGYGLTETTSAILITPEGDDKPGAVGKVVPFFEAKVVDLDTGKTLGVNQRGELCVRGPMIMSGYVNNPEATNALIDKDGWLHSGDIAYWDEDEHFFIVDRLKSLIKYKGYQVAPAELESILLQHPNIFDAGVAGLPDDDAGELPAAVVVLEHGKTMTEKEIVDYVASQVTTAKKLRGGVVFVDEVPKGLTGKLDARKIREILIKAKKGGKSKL
C8 TRAIL sens = sensitizes caspase-8 expressing cells to TRAIL | NB7+C8 cells + TRAIL, ATPlite viability luminescence | inhibition (viability loss, TRAIL sensitization), % at 10 µM | actives 1% (n = 360,000);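 active = compounds causing at least 50% loss of cell viability in the single-dose screen, relative to plate controls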
PPC-1+TRAIL kill = kills PPC-1 cancer cells in the presence of TRAIL; PPC-1 cells + TRAIL, ATPLite viability luminescence; cell killing (% activity), % at 4 µM or 5 µM; actives 0.41% (n = 220,000); AID 1443;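 active = cell killing above 50% in the first pass at 4 µM, then a duplicate retest at 5 µM averaging 50% or more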;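 note: plate controls were cells with TRAIL plus DMSO for no effect and medium-only wells lacking cells for full effect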
FLuc act counter = firefly luciferase counter-screen for stimulation assays. P08659. ATPlite luciferase biochemical, luminescence, 10 min; 0 = ATP-free wells, 1 = DMSO control. activation factor at 10 µM. 200,000 tested, under 10 active;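 active = luciferase activation factor, scaled between plate controls, of at least 2 with compound at 10 µM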
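System: Luciferase/luciferin detection reagent, cell-free biochemical luciferase assay | Medium: PBS buffer for ATP | Dosing: Test compounds dosed from 2 mM stocks in 100% DMSO | Timing: 10 min at ambient temperature | Signal: Luminescence measurement of luciferase light output | Evaluation: Luciferase activation, seen as luminescence increase over controls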
The depositor's hits bear a star; x = not tested or not shown.

SMILES | FLuc inhib CS | C8 TRAIL sens | PPC-1+TRAIL kill | FLuc act counter
COc1cc(C(=O)Oc2ccccc2/C=N/NC(=O)c2ccc(Cl)cc2)cc(OC)c1OC | 6 | 45 | 37 | 0.9
COc1ccc(-n2nnnc2C2c3ccccc3C(=O)N2C2CCN(Cc3ccccc3)CC2)cc1 (configuration not stated) | x | -3 | x | x
O=C(Nc1cccc(-c2ccc(N3CCCCC3)nn2)c1)c1ccco1 | x | 81* | x | x
Cc1nc(NC(=O)c2cc3ccccc3o2)sc1C | x | 54* | x | x
C/C(=N\Nc1nc2ccccc2[nH]1)c1ccccn1 | x | 58* | x | x
O=C(/C=C/c1ccccc1)NC(=S)Nc1ccccc1C(=O)NC1CCCCC1 | -6 | 4 | 6 | 1.1
O=C1c2ccc(Cl)cc2S(=O)(=O)c2cccc(C(=O)N3CCC(Cc4ccccc4)CC3)c21 | x | 93* | x | x
O=C(Nc1nnc(-c2ccco2)o1)c1ccc(Br)s1 | x | 26 | x | x
O=C(Nc1ccccc1)c1nc[nH]c1C(=O)NCCCCNC(=O)c1[nH]cnc1C(=O)Nc1ccccc1 | x | 29 | x | x
O=C(Nc1ccc2[nH]ccc2c1)c1cccs1 | x | 63* | 42 | x
O=C(Nc1cccc(-c2ccc(N3CCOCC3)nn2)c1)c1ccccc1Cl | x | 61* | x | x
O=C(NCc1ccccn1)C1CCCN(S(=O)(=O)c2cc(Cl)ccc2Cl)C1 (configuration not stated) | x | 56* | x | x
CCCn1nc(C(=O)OCC(=O)Nc2cccc(S(N)(=O)=O)c2)c2ccccc2c1=O | -5 | 2 | -8 | 1.1
O=C(Nc1ccc(N2CCCC2)c(Cl)c1)c1ccc([N+](=O)[O-])o1 | 29 | 88* | 50 | 0.7
O=C(Nc1ccn(Cc2ccc(Cl)cc2)n1)c1ccccc1 | 25 | -6 | 21 | 0.7
Nc1nc(N)c2c(ccc3nccc32)[nH]1 | x | 80* | 40 | x
CN(Cc1cccc(-n2cccn2)c1)Cc1cn(C)nc1-c1ccccc1F | -6 | 2 | -18 | 1.1
Cc1cccc2sc(NNC(=O)c3ccc(S(=O)(=O)N4CCCC(C)C4)cc3)nc12 (configuration not stated) | 1 | 67* | 12 | 1
Oc1c(N=Nc2nn[nH]n2)ccc2ccccc12 | x | 45 | x | x
Cc1ccc(C(=O)/C=C/c2ccccc2)o1 | 72* | 19 | 19 | 0.3
CCCCCCCCCC[n+]1cccc2c3ccccc3ccc21 | -5 | 44 | 36 | 1.1
COc1ccc(C(=O)CN2C(=O)c3ccccc3S2(=O)=O)cc1 | x | 65* | 38 | x
CCOc1ccc(C(=O)N/N=C/c2cccc3cccnc23)cc1 | 43 | 19 | 15 | 0.6
Cc1ccc(OCC(=O)OC(C)C(=O)NC2CCCCC2C)cc1C (configuration not stated) | x | -12 | x | x
COC(=O)C1=C(C)N(Cc2ccc(C)cc2)C(=O)C1 | -7 | -16 | -1 | 1.1
SMILES | FLuc inhib CS | C8 TRAIL sens | PPC-1+TRAIL kill | FLuc act counter
O=C(NN=Cc1c(O)ccc2ccccc12)c1ccc2c(c1)OCO2 | x | 34 | x | x
O=C(Nc1ccc2c(c1)OCO2)Nc1cnccn1 | 8 | 9 | 13 | 0.9
N#Cc1ccccc1N/C=C/C(=O)c1ccc(Cl)cc1 | x | 51* | x | x
N#C/C(=N\Nc1ccccc1)C(=N)N1CCCCC1 | 61* | 29 | 20 | 0.4
N#Cc1c(N)nc2c(c1-c1ccncc1)CCCC2 | -1 | 9 | 1 | 1
CN(C)c1ccc(/C=C/C(=O)c2ccc(O)cc2)cc1 | x | 63* | x | x
COc1ccc(CCNC(=O)CN2CCCc3ccccc32)cc1OC | -3 | -5 | -1 | 1
Cc1cccc(NC(=O)Nc2ccc3c(c2)N(C)C(=O)CS3)n1 | 8 | 24 | -4 | 0.9
Cc1ccc(-c2cc(-c3ccccc3)no2)c(O)c1 | 87* | 78* | 50 | 0.1
COc1ccc(N/C=C\C(=O)c2ccc3c(c2)OCO3)cc1OC | 60* | 29 | 35 | 0.4
COC(=O)C(Nc1nccs1)(OC)C(F)(F)F (configuration not stated) | -13 | 2 | -7 | 1.1
Cc1cc(C)c(NN=c2c(=O)c3ccccc3c2=O)c(C)c1 | 23 | -6 | 1 | 0.8
COc1c(Cl)cc(-c2noc(C)c2C(=O)NCCc2ccc(C)cc2)cc1Cl | -6 | 7 | -25 | 1.1
Cc1ccc(C2=C(O)c3ccccc3C(=O)C2=O)cc1 | x | 2 | x | x
Cc1ccc(C(=O)/C=C/C(=O)c2ccc(C)cc2)cc1 | 2 | -11 | 8 | 1
CCCCc1nc2n[nH]c(N)c2c2c1CCCC2 | -6 | -9 | -6 | 1.1
COc1ccccc1C/C(N)=N/OC(=O)c1cccc([N+](=O)[O-])c1 | -1 | 76* | 15 | 1
CC(=O)N(C)c1ccc(NC(=S)NCC(C)C)cc1 | 1 | -2 | 15 | 1
O=C(CCl)Nc1cccc(-c2cnc3ccccc3n2)c1 | 12 | 94* | 13 | 0.9
CC1CCC/C(=N/Nc2nc3ccccc3s2)C1 (configuration not stated) | 72* | 4 | 26 | 0.3
CCN(CC)c1ccc(C(=O)OCc2cc(=O)oc3cc(O)ccc23)cc1 | -3 | 50* | -24 | 1
O=[N+]([O-])c1ccc(CSc2nc3ccccc3[nH]2)cc1 | 65* | 20 | 15 | 0.4
Nc1nn2cc(-c3ccc(Br)cc3)nc2c2ccccc12 | x | 51* | 40 | x
O=C(Nc1ccc2c(c1)OCCO2)c1ccccc1Cl | x | 42 | x | x
CN1CCN(c2ccc3sc(-n4ccc5ccccc54)nc3c2)CC1 | x | 68* | x | x
SMILES | FLuc inhib CS | C8 TRAIL sens | PPC-1+TRAIL kill | FLuc act counter
COc1ccccc1/C=N/OCc1ccc(C#N)cc1 | x | -15 | x | x
CCCC(=O)Nc1ccc(C2C(=O)c3ccccc3C2=O)cc1 | x | 76* | x | x
O=C1CC[C@@H]2CC3(C[C@@H]4CCN1[C@H]24)Nc1ccccc1NC3=NC1CCCCC1 (some centres not stated) | x | -13 | x | x
CCCCCCCCCCn1ccc(=N)cc1 | x | 55* | 47 | x
CSc1ccc(/C=C/c2ccc3cccc(O)c3n2)cc1 | 46 | 53* | 15 | 0.5
CCc1ccc(S(=O)(=O)/N=C2\C=C(Nc3ccc(C(=O)O)cc3)C(=O)c3ccccc32)cc1 | x | 29 | x | x
COc1cccc2sc(Nc3nnc(-c4ccc(F)cc4)o3)nc12 | 28 | 10 | -15 | 0.7
Cc1ccsc1/C=C1/C(=O)NN(c2ccccc2)C1=O | 59* | 7 | -10 | 0.4
CCN(CC)S(=O)(=O)c1ccc(C(=O)Nc2ncn(Cc3ccccc3)n2)cc1 | -7 | -6 | 28 | 1.1
CCc1cc2c(=O)[nH]c(-c3ccccn3)nc2s1 | 37 | 53* | 60* | 0.6

Screening data from PubChem BioAssay.
